Results collected from several papers.
Compare with care: the assays were run in different laboratories.
ADRA1B: Alpha-1B adrenergic receptor (ADRA1B, Homo sapiens, UniProt P35368)
CASP1: Caspase-1 (CASP1, Homo sapiens, UniProt P29466)
PPARA: Peroxisome proliferator-activated receptor alpha (PPARA, Homo sapiens, UniProt Q07869)

SMILES	target	assay	conditions	Ki
CC(=O)N[C@@H](CC(C)C)C(=O)N[C@@H](CC(C)C)C(=O)N[C@@H](CCCN=C(N)N)C(=O)N[C@H](C(=O)N[C@@H](CCCCN)C(=O)N[C@@H](CCCN=C(N)N)C(N)=O)C(C)C	Proprotein convertase subtilisin/kexin type 7 (Homo sapiens, UniProt Q16549)	enzyme activity, inhibitor	–	2700 nM
O=C1c2ccccc2CCN1CCCCN1CCN(c2cccc(Cl)c2Cl)CC1	ADRA1B	ligand displacement, radioligand	–	649 nM
O=c1cc(-c2ccc(O)c(O)c2)oc2cc(O)cc(O)c12	CASP1	enzyme activity, inhibitor, fluorescence	–	119000 nM
CC(=O)N[C@@H](CCCNC(=N)N)C(=O)NCC(=O)NCC(=O)N1CCC[C@H]1B(O)O	Prolyl endopeptidase (PREP, Homo sapiens, UniProt P48147)	enzyme activity, inhibitor, fluorescence	–	1.6 nM
Cc1c(C)n(Cc2ccc(-c3ccccc3C(=O)O)cc2)c2ccc(C(=O)N[C@@H](C)c3ccc([N+](=O)[O-])cc3)cc12	PPARA	ligand displacement, TR-FRET	–	11200 nM
CCCC[C@H](NC(=O)[C@H](C)c1c(C)[nH]c2ccc(O)cc12)c1ncc(-c2cc3ccccc3nc2OC)[nH]1	Histone deacetylase 3 (HDAC3, Homo sapiens, UniProt O15379)	enzyme activity, inhibitor	–	60 nM
O=S(=O)(Nc1ccc[nH]c1=S)c1cccs1	Insulin-degrading enzyme (IDE, Homo sapiens, UniProt P14735)	enzyme activity, inhibitor, fluorescence	–	77000 nM
Cc1cccc(C(=O)NCN2CCN(c3ccccc3C#N)CC2)c1	D(2) dopamine receptor (Drd2, Rattus norvegicus, UniProt P61169)	ligand displacement, radioligand	cell membranes	1380 nM
O=C(O)c1c(Sc2ccccc2)c2cc(Cl)ccc2n1Cc1ccc(Cl)cc1	PPARA	ligand displacement, TR-FRET	–	19700 nM
O=C1c2ccccc2CCN1CCCCN1CCN(c2ccccn2)CC1	ADRA1B	ligand displacement, radioligand	–	1380 nM
CC[C@H](C)[C@H](NC(=O)[C@H](CCCNC(=N)N)NC(=O)[C@H](CCCNC(=N)N)NC(=O)[C@H](CC(C)C)NC(=O)CNC(=O)[C@H](CCC(N)=O)NC(=O)[C@H](C)NC(=O)[C@@H](NC(=O)[C@H](Cc1c[nH]c2ccccc12)NC(=O)[C@@H](NC(=O)[C@H](CCC(=O)O)NC(=O)[C@@H]1CCCN1C(=O)[C@H](CCCNC(=N)N)NC(C)=O)[C@@H](C)CC)[C@@H](C)CC)C(=O)NCC(=O)N[C@@H](CC(=O)O)C(=O)N[C@H](C(=O)N[C@@H](Cc1c[nH]c2ccccc12)C(=O)N[C@@H](CC(N)=O)C(=O)N[C@@H](C)C(=O)N[C@@H](Cc1ccc(O)cc1)C(=O)N[C@@H](Cc1ccc(O)cc1)C(=O)N[C@@H](C)C(=O)N[C@@H](CCCNC(=N)N)C(N)=O)[C@@H](C)O	Bcl-2-related protein A1 (Homo sapiens, UniProt Q16548)	ligand displacement, FP	pH 7.8	8 nM
COc1ccccc1N1CCN(CCCCN2CCc3ccccc3C2=O)CC1	ADRA1B	ligand displacement, radioligand	–	76.6 nM
O=c1c(O)c(-c2ccc(O)cc2)oc2cc(O)cc(O)c12	CASP1	enzyme activity, inhibitor, fluorescence	–	> 300000 nM
